According to ChEMBL document CHEMBL1143652, “Joys of molecules. 2. Endeavors in chemical biology and medicinal chemistry” (J Med Chem, 2005):
Where “and” joins values, the source holds several entries; their conditions need not be identical. Equal entries are not always repeated.

Columns and labels:
Somatostatin receptor = assay: Binding affinity for SRIF (somatostatin) receptor; format: protein assay
Nucleic Acid = assay: Binding affinity towards DNA extracted from MOLT-4 cells; format: cell-free; conditions: Homo sapiens
1A9/ptx-10 [1] = assay: (§1) Inhibitory concentration against beta-tubulin mutant 1A9PTX10 cell growth; format: functional, cell-based; conditions: Homo sapiens
1A9/ptx-22 [2] = assay: (§2) Inhibitory concentration against beta-tubulin mutant 1A9PTX22 cell line; format: functional, cell-based; conditions: Homo sapiens
1A9/ptx-10 [3] = assay: as §1; format: functional, cell-based; conditions: Homo sapiens; remark: listed apart in the source
[4] = biological target: Tubulin beta-4B chain (Homo sapiens) (UniProt P68371); assay: Percent […] of tubulin by the compound; format: functional
Summary of the method: (§3)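 Tubulin polymerization was read as percent polymerization, with test drug at 100 µM and a 90 min incubation.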

1A9 [5] = assay: Inhibitory concentration against ovarian carcinoma 1A9 cell growth; format: functional, cell-based; conditions: Homo sapiens
1A9/ptx-22 [6] = assay: as §2; format: functional, cell-based; conditions: Homo sapiens; remark: listed apart in the source
OVCAR-3 = assay: Cytotoxicity by measuring inhibitory concentration against ovcar-3 tumor cell line; format: functional, cell-based, Homo sapiens
1A9 [7] = assay: Cytotoxicity against 1A9 human ovarian carcinoma cells; format: functional, cell-based
Bacteria = assay: Minimum inhibitory concentration against bacterial strains; format: functional
[8] = biological target: Tubulin beta-4B chain (Homo sapiens) (UniProt P68371); assay: (§4) Tubulin polymerization at a concentration of 100 uM incubated for 90 minutes; summary of the method: as §3
[9] = biological target: Tubulin beta-4B chain (Homo sapiens) (UniProt P68371); assay: as §4; format: functional; summary of the method: as §3

Tubulin beta-4B chain (Homo sapiens), sequence (P68371 whole entry): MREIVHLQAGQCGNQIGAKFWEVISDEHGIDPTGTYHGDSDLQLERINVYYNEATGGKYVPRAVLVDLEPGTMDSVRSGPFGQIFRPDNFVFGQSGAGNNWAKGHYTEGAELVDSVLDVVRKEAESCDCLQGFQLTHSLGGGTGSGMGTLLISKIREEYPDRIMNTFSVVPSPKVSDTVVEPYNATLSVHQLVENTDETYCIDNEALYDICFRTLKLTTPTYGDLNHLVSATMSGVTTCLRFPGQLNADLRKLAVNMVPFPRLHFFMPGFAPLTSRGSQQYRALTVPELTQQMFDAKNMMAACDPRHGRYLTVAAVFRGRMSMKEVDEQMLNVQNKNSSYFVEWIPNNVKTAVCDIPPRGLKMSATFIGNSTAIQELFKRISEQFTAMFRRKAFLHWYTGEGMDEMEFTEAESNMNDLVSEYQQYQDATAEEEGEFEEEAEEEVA

`NCCCCCOC[C@@H]1O[C@@H](OCCc2cc3ccccc3[nH]2)[C@@H](OCc2ccccc2)[C@@H](OCc2ccccc2)[C@@H]1OCc1ccccc1` was tested, and the IC50 (Somatostatin receptor) was 15 µM.

Work on `CCNC1COC(OC2C(OC)OC(C)C(NOC3CC(O)C(SC(=O)c4c(C)c(C)c(OC5OC(C)C(O)C(OC)C5O)c(OC)c4OC)C(C)O3)C2O)CC1OC` (stereo unspecified) yielded a K obs (Nucleic Acid) of 38 µM.

With `C/C(=C\c1csc(C)n1)[C@@H]1C[C@@H]2O[C@]2(C)CCC[C@H](C)[C@H](O)[C@@H](C)C(=O)C(C)(C)[C@@H](O)CC(=O)O1` [PATUPILONE] the IC50 (1A9/ptx-10 [1]) was 0.001 µM, the IC50 (1A9/ptx-22 [2]) was 0.00031 µM and the IC50 (1A9/ptx-10 [3]) was 0.001 µM. It also gave a TP [4] of 98%, an IC50 (1A9 [5]) of 0.00013 µM and an IC50 (1A9/ptx-22 [6]) of 0.00031 µM.

For `CSc1nc(/C=C(\C)[C@@H]2C[C@@H]3C[C@H]3CCC[C@H](C)[C@H](O)[C@@H](C)C(=O)C(C)(C)CCC(=O)O2)cs1`, the IC50 (1A9/ptx-10 [1]) was 0.0032 µM, the IC50 (1A9/ptx-22 [2]) was 0.0008 µM and the IC50 (1A9/ptx-10 [3]) was 0.0032 µM. It also gave an IC50 (1A9 [5]) of 0.0012 µM and an IC50 (1A9/ptx-22 [6]) of 0.0008 µM.

In the case of `CC(=O)O[C@@H]1C2=C(C)[C@@H](OC(=O)[C@H](O)[C@@H](NC(=O)c3ccccc3)c3ccccc3)C[C@@](O)([C@@H](OC(=O)c3ccccc3)c3ccccc3[C@H]1OC(C)=O)C2(C)C`, the IC50 (OVCAR-3; ovcar-3) is reported as 0.028 µM and 0.28 µM.

With `CC/C=C\C=C/C(=O)N/C=C\C[C@H]1C[C@H]2C[C@H](O)C[C@H](Cc3cccc(O)c3C(=O)O1)O2` the IC50 (1A9 [7]) was 0.0707 µM.

With `CC(=O)OC1C(=O)[C@@]2(C)[C@H]([C@H](OC(=O)c3ccc(N(C)C)cc3)[C@]3(O)C[C@H](OC(=O)[C@H](O)[C@@H](NC(=O)c4ccccc4)c4ccccc4)C(C)=C1C3(C)C)[C@]1(OC(C)=O)CO[C@@H]1C[C@@H]2O` (stereo partly specified) the IC50 (OVCAR-3; Homo sapiens, OVCAR-3) was 2.21 µM and the IC50 (OVCAR-3; ovcar-3) was 2.2 µM.

`CC(=O)OC1C(=O)[C@@]2(C)[C@H]([C@H](OC(=O)c3ccc4ccccc4c3)[C@]3(O)C[C@H](OC(=O)[C@H](O)[C@@H](NC(=O)c4ccccc4)c4ccccc4)C(C)=C1C3(C)C)[C@]1(OC(C)=O)CO[C@@H]1C[C@@H]2O` (stereo partly specified) was tested, and the IC50 (OVCAR-3; ovcar-3) was greater than 11000 µM.

In the case of `C/C(=C\c1ccc(C)cn1)[C@@H]1C[C@@H]2C[C@@H]2CCC[C@H](C)[C@H](O)[C@@H](C)C(=O)C(C)(C)[C@@H](O)CC(=O)O1`, the IC50 (1A9/ptx-10 [1]) is reported as 0.0192 µM, the IC50 (1A9/ptx-22 [2]) is reported as 0.00422 µM and the IC50 (1A9/ptx-10 [3]) is reported as 0.0192 µM. It also gave an IC50 (1A9 [5]) of 0.0025 µM and an IC50 (1A9/ptx-22 [6]) of 0.00422 µM.

`CC/C=C\C=C/C(=O)N/C=C/C[C@H]1C[C@H]2C[C@H](O)C[C@H](Cc3cccc(O)c3C(=O)O1)O2` [APICULAREN A] gave an IC50 (1A9 [7]) of 0.00078 µM.

`Cc1cccc(C)c1SSCCNC(=O)/C(Cc1cccc(Br)c1)=N/O` showed an MIC (Bacteria) of 0.11 ug m/L.

`NCCCCCCOC[C@@H]1O[C@@H](OCCc2cc3ccccc3[nH]2)[C@@H](OCc2ccccc2)[C@@H](OCc2ccccc2)[C@@H]1OCc1ccccc1` gave an IC50 (Somatostatin receptor) of 11 µM.

In the case of `OCCCCCNCC1OC(OCCc2cc3ccccc3[nH]2)C(OCc2ccccc2)C(OCc2ccccc2)C1OCc1ccccc1` (stereo unspecified), the IC50 (Somatostatin receptor) is reported as 14 µM.

In the case of `CCNC1COC(OC2C(OC)OC(C)C(NOC3CC(O)C(SC(=O)c4c(C)c(Br)c(OC5OC(C)C(O)C(OC)C5O)c(OC)c4OC)C(C)O3)C2O)CC1OC` (stereo unspecified), the K obs (Nucleic Acid) is reported as 10 µM.

Compound `C/C(=C\c1ccc(C)cn1)[C@@H]1C[C@@H]2C[C@@]2(C)CCC[C@H](C)[C@H](O)[C@@H](C)C(=O)C(C)(C)CCC(=O)O1` has an IC50 (1A9/ptx-10 [1]) of 0.0109 µM, an IC50 (1A9/ptx-22 [2]) of 0.0056 µM and an IC50 (1A9/ptx-10 [3]) of 0.0109 µM. It also gave an IC50 (1A9 [5]) of 0.00174 µM and an IC50 (1A9/ptx-22 [6]) of 0.0056 µM.

`Cc1cccc(C)c1SSCCNC(=O)/C(Cc1cc(F)cc(F)c1)=N/O` showed an MIC (Bacteria) of 0.28 ug m/L.

`CSc1nc(/C=C(\C)[C@@H]2C/C=C\CCC[C@H](C)[C@H](O)[C@@H](C)C(=O)C(C)(C)[C@@H](O)CC(=O)O2)cs1` gave an IC50 (1A9/ptx-10 [1]) of 0.022 µM, an IC50 (1A9/ptx-22 [2]) of 0.028 µM and an IC50 (1A9/ptx-10 [3]) of 0.022 µM. It also gave a TP [4] of 92%, an IC50 (1A9 [5]) of 0.009 µM and an IC50 (1A9/ptx-22 [6]) of 0.028 µM.

`C/C(=C\c1csc(C)n1)[C@@H]1C[C@@H]2O[C@]2(CF)CCC[C@H](C)[C@H](O)[C@@H](C)C(=O)C(C)(C)[C@@H](O)CC(=O)O1` was tested, and the IC50 (1A9/ptx-10 [1]) was 0.0004 µM, the IC50 (1A9/ptx-22 [2]) was 0.0002 µM and the IC50 (1A9/ptx-10 [3]) was 0.0004 µM. The TP [4] was 93%, the IC50 (1A9 [5]) was 0.0002 µM and the IC50 (1A9/ptx-22 [6]) was 0.0002 µM.

Work on `CO[C@]12C=C[C@](C)(O1)[C@@H](OC(=O)/C=C/c1csc(C)n1)C[C@H]1C(C)=CC[C@H](C(C)C)[C@H]1/C=C\2COC1OCC(O)C(O)C1OC(C)=O` (stereo partly specified) yielded a TP [8] of 56% and a TP [9] of 56%.

`CCNC1COC(OC2C(OC)OC(C)C(NOC3CC(O)C(SC(=O)c4c(C)c(Cl)c(OC5OC(C)C(O)C(OC)C5O)c(OC)c4OC)C(C)O3)C2O)CC1OC` (stereo unspecified) showed a K obs (Nucleic Acid) of 32 µM.

Work on `CCNC1COC(OC2C(OC)OC(C)C(NOC3CC(O)C(SC(=O)c4c(C)c(F)c(OC5OC(C)C(O)C(OC)C5O)c(OC)c4OC)C(C)O3)C2O)CC1OC` (stereo unspecified) yielded a K obs (Nucleic Acid) of 44 µM.

`CCNC1COC(OC2C(OC)OC(C)C(NOC3CC(O)C(SC(=O)c4c(C)c(I)c(OC5OC(C)C(O)C(OC)C5O)c(OC)c4OC)C(C)O3)C2O)CC1OC` (stereo unspecified) gave a K obs (Nucleic Acid) of 4.1 µM.
